SENP8 block-1: inhibitors of human SENP8 protease | Q96LD8 | recombinant SENP8, Nedd8 substrate fluorescence | inhibition, % at 20 µM | 0.64% of 360,000 active; in the data active = inhibition mostly above about 40%, no sharp cut-off; inactive = mostly below about 27%
SENP6 block: inhibitors of human SENP6 protease. Q9GZR1. Recombinant SENP6 catalytic domain, aminoluciferin luminescence. inhibition, % at 10 µM. 1.8% of 330,000 active;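 active = inhibition above about 50% at the single tested dose, limit read from the data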;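 note: plate controls were DMSO wells with enzyme for no effect and DMSO wells lacking enzyme for full effect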
UBC13 inh: blocks human UBC13 polyubiquitin chain formation; inhibition, % at 20 µM; TR-FRET; 0.47% of 330,000 active; P61088; in the data active = inhibition above about 45%, passing the limit was not always enough
Target sequence (P61088 whole entry, looked up): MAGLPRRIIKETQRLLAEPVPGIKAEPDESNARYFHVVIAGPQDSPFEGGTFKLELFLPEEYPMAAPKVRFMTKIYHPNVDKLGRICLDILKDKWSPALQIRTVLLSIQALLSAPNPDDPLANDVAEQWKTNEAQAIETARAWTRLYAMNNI
Apaf1 inhib: blocks human Apaf-1 apoptosome activity. 0.71% of 330,000 active. reconstituted apoptosome caspase-3 activity, DEVD-Rh110 fluorescence. inhibition, % at 20 µM; active = inhibition of at least 40% at 20 µM;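 note: plate controls were DMSO wells for no effect and DEVD-CHO caspase inhibitor wells for full effect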
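detection = Rh110 fluorescence intensity | test system = biochemical Apaf-1 apoptosome reconstitution | also added = cytochrome c and DEVD-Rh110 substrate | schedule = 30 min plus 50 min, RT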
SENP7 block: blocks the human protease SENP7; Q9BQF6; 1.5% of 330,000 active; inhibition, % at 5 µM; recombinant SENP7, Z-RLRGG-aminoluciferin luminescence, 40 min;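 active = inhibition above about 50% at the single test dose, limit read from the data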;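 note: plate controls were DMSO with enzyme for no effect and no enzyme buffer wells for full effect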
Target sequence (Q9BQF6 706-1050 limits assumed): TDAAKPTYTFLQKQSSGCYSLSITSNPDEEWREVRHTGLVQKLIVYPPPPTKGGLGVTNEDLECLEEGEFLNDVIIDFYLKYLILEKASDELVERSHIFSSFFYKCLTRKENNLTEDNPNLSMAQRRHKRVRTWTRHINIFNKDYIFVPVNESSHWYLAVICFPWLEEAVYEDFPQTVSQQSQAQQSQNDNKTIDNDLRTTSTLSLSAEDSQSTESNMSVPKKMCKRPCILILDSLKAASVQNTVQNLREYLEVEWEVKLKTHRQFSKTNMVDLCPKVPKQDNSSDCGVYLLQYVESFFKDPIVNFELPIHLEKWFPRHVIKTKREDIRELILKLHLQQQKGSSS
SENP8 block-2: blocks the human protease SENP8; Q96LD8; purified SENP8, Z-RLRGG-aminoluciferin cleavage, luminescence; inhibition, % at 10 µM; 1.2% of 330,000 active; AID 2540; in the data active = inhibition above about 50%
SENP8 conf: confirmation of human SENP8 protease inhibitors | shares compounds with SENP8 block-1 | purified SENP8, Nedd8-AMC/pro-Nedd8 cleavage fluorescence, 30 min | inhibition, % at 25 µM | 15% of 1,400 active; in the data active = inhibition mostly above about 39%, no sharp cut-off; inactive = mostly below about 34%
* hit, by the source's call; i = inactive; . = no result shown. A selection: hits, their analogues and other compounds. The true share with any hit is near 3.1%.

SMILES	SENP8 block-1	SENP6 block	UBC13 inh	Apaf1 inhib	SENP7 block	SENP8 block-2	SENP8 conf
O=C(C[n+]1cc(-c2ccccc2)n2c1CCCCC2)c1ccc(Br)cc1	46*	-16	16	-4	6	-4	10
O=C1Cc2ccccc2C(=O)N1Cc1cccc(Cl)c1	103*	.	.	.	.	.	46*
O=C(NCCCN1CCN(c2ccccc2F)CC1)Nc1ccccc1[N+](=O)[O-]	44*	9	-6	-12	8	-9	19
O=[N+]([O-])c1ccc(N/N=C/c2sc(N3CCOCC3)nc2-c2ccccc2)c(S(=O)(=O)Nc2ccccc2Cl)c1	46*	.	.	.	.	.	30
COc1cccc(C2=NOC(C(=O)N3CCc4ccccc4C3)C2)c1 (stereo not drawn)	51*	8	1	17	5	-1	61*
Cc1nc(N2CCOCC2)nc(Oc2ccccc2F)c1[N+](=O)[O-]	41*	18	0	16	5	5	17
O=C(NCc1ccccc1)c1ccccc1	62*	.	.	.	.	.	18
O=C1CC(c2ccco2)CC(O)=C1C=NCCN1CCNCC1 (stereo not drawn)	18	-5	-1	4	1	-2	.
O=C1Nc2cc(C(=O)NCCCN3CCCC3)ccc2S/C1=C\c1ccccc1	-21	12	19	24	5	4	.
COc1ccc(Nc2nc(=O)c3cc([N+](=O)[O-])ccc3s2)cc1	55*	.	.	.	.	.	22
O=S1(=O)N[C@@H](Cc2ccccc2)COc2ccc(Cl)cc21	0	.	.	.	.	.	.
O=C(NNC(=S)Nc1ccc(Br)cc1)c1cccnc1	12	-10	2	-1	4	0	.
O=S1(=O)N[C@H](Cc2ccccc2)COc2cccc(N3CCC[C@@H]3CO)c21	14	.	.	.	.	.	.
O=C(/C=C/c1ccccc1F)c1cccc([N+](=O)[O-])c1	34	-8	7	4	4	2	.
CC(=O)c1cccc(NC(=O)c2ccc(C)c(S(=O)(=O)N3CCOCC3)c2)c1	9	-20	2	0	5	2	.
CN(C)c1ccc(CC(=O)N2CCCC(c3cc(C(=O)Nc4ccc(C(C)(C)C)cc4)no3)C2)cc1 (stereo not drawn)	9	.	.	.	.	.	.
CNc1ccc(-c2ccccc2OC)cn1	i	.	.	.	.	.	.
O=c1ccc(NS(=O)(=O)c2ccccc2Cl)cn1Cc1ccc(Cl)c(Cl)c1	39*	21	3	2	10	10	-7
CCCCSc1ncc(C(=O)OCC)c(N)n1	12	24	3	10	22	-4	.
COc1ccccc1CNC(=O)[C@H](C)N1C(=O)N2CCc3c([nH]c4ccccc34)[C@@]2(C)C1=O	43*	-2	8	-1	0	8	14
O=C(NCc1ccc2c(c1)OCO2)C(c1ccco1)N(C(=O)c1csnn1)c1ccccc1 (stereo not drawn)	41*	-5	5	-8	-2	8	1
CC1CC(=O)Nc2cc([N+](=O)[O-])ccc2N1 (stereo not drawn)	44*	-8	-7	-6	3	1	30
CCCn1nc([N+](=O)[O-])c(C(C#N)c2nc3ccccc3o2)c(Cl)c1=O (stereo not drawn)	43*	8	-114	24	-6	6	32
C/C(=N\Nc1ccc(S(=O)(=O)Nc2ccccc2)cc1[N+](=O)[O-])c1ccc(N2CCOCC2)cc1	44*	0	-72	-6	7	8	15
CCOC(=O)c1[nH]c(C)c(C(=O)OCC(=O)N2CCCCC2C)c1C (stereo not drawn)	41*	-5	-8	5	-15	0	14
SMILES	SENP8 block-1	SENP6 block	UBC13 inh	Apaf1 inhib	SENP7 block	SENP8 block-2	SENP8 conf
CCOc1cc(NC2CS(=O)(=O)CC2O)c(OCC)cc1NC(=O)c1ccccc1 (stereo not drawn)	44*	12	-4	-3	5	8	32
O=C(N/N=C/c1cc([N+](=O)[O-])ccc1Cl)c1cc(-c2ccccc2)nc2ccccc12	41*	-21	-12	-11	-4	-4	-5
CCOC(=O)/C(=C/c1c(C)n(C)c2ccc([N+](=O)[O-])cc12)C(C)=O	21	-2	-1	3	-5	0	.
CCc1ccc(N2C(=O)C(Cl)=C(N3CCOCC3)C2=O)cc1	41*	-6	-8	18	9	-7	13
CC1=C/C(=C\C=C(C#N)C#N)N(C)c2ccccc21	50*	-19	-281	-15	3	4	10
CCN(CC)CCN(C(=O)CCS(=O)(=O)c1ccccc1)c1nc2cc(C)cc(C)c2s1	7	2	9	35	-7	8	.
Cc1c(C(=O)Nc2ccccc2)cnn1-c1ccccc1	25	25	2	7	26	21	.
CCN(CC)S(=O)(=O)c1cccc(C(=O)NCCCn2ccnc2)c1	42*	3	12	-15	-4	0	17
COc1cccc(N2CCN(C(=O)c3ccc(OC)c(S(=O)(=O)NC4CC4)c3)CC2)c1	14	.	.	.	.	.	.
Nc1ccccc1O	58*	13	3	7	9	4	13
CCOc1ccc(-c2cc(C(=O)Nc3cccc(C(F)(F)F)c3)[nH]n2)c(C)c1	3	.	.	.	.	.	.
O=C(NC(=S)Nc1cccc(NC(=S)NC(=O)c2ccccc2)c1)c1ccccc1	-3	.	.	.	.	.	.
COc1cc2c(cc1OC)C(=O)N(C)CC2	42*	3	0	-8	5	-1	3
Cc1ccc(C(=O)C(C)OC(=O)CCN=C2NS(=O)(=O)c3ccccc32)cc1 (stereo not drawn)	46*	-13	4	12	1	-8	-4
CCCOc1cccc(-c2cc(C(=O)NNC(=S)NCC)c3ccccc3n2)c1	-231	-24	-15	2	-18	-2	.
Cc1[nH]n(-c2ccccc2)c(=O)c1C=Nc1cnc2ccccc2c1	-362	-14	-2	9	-2	-5	.
CCN1CCN(C(CNS(=O)(=O)c2ccc(Cl)cc2)c2ccccc2)CC1 (stereo not drawn)	20	7	8	0	-6	-1	.
Cc1ccccc1C(=O)N1CCN(c2ccc([N+](=O)[O-])c(NCc3ccco3)c2)CC1	53*	-10	-19	21	-7	-3	26
CN(C)c1ccc(NC(=O)C2C3C=CC(C3)C2C(=O)O)cc1 (stereo not drawn)	51*	26	-24	29	9	0	4
COc1ccc(Cc2noc(=O)[nH]2)cc1	24	.	.	.	.	.	.
COc1ccc2c(c1OC)C(=O)N1c3ccccc3COC21 (stereo not drawn)	24	17	7	6	8	-2	.
COc1ccc(C(=O)Nc2ccc(C(=O)c3ccccc3)cc2)cc1	15	-16	7	-385	0	1	.
